Activity calls are given as the source filed them.
Assays:
Type in all cases: functional, organism-based
Mus musculus [1] = experiment: Anti-fibrotic activity in BML-induced pulmonary fibrosis C57BL/6 mouse model assessed as reduction in fibrotic thickening of aveolar/bronchial walls at 50 mg/kg, po administered bid with 7.5 hrs interval between 2 doses for 21 days relative to control
Method in brief: (§1)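 Male C57Bl/6 mice, 11 weeks at delivery, anesthetized and given intranasal bleomycin 30 μg/50 μL; PBS controls. Oral dosing twice daily, 7.5 h apart, 10 mL/kg, from challenge day for 21 days: test agent in PEG 200/0.5% MC, pirfenidone in 0.5% CMC, vehicle controls; 14−24 mice per group. Lungs stained by Mallory method, scored 1–5 (Matsuse-modified Ashcroft) as mean of 10 low-power fields; group median, Mann−Whitney.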

Mus musculus [2] = experiment: Anti-fibrotic activity in BML-induced pulmonary fibrosis C57BL/6 mouse model assessed as reduction in fibrous area with severe distortion of lung structure at 50 mg/kg, po administered bid with 7.5 hrs interval between 2 doses for 21 days relative to control; method in brief: as §1
Mus musculus [3] = experiment: Anti-fibrotic activity in BML-induced pulmonary fibrosis C57BL/6 mouse model assessed as reduction in fibrosis with damage of pulmonary structure at 50 mg/kg, po administered bid with 7.5 hrs interval between 2 doses for 21 days relative to control; method in brief: as §1

Measured: Activity

Cc1ccc(=O)n(-c2ccccc2)c1
active: Mus musculus [1] | Mus musculus [2] | Mus musculus [3]
